In ChEMBL document CHEMBL4613294, “Inhibition of Nonessential Bacterial Targets: Discovery of a Novel Serine O-Acetyltransferase Inhibitor” (ACS Med Chem Lett, 2020):
pIC50: −log10 of the molar value. In brackets after ≈: the same amount, converted by molar mass. Activity calls are given as the source filed them. No cut-off for these calls is given here.

Legend:
[1] = tested on: Salmonella enterica subsp. enterica serovar Typhimurium; assay: Inhibition of Salmonella typhimurium Serine acetyltransferase expressed in Escherichia coli Tuner(TM) BL21(DE3) cells at 100 uM using acetylCo-A and L-serine as substrate measured every 27 secs for 5 mins by DNTB reagent-based UV-Visible spectrophotometric method relative to control
In short: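 Recombinant StSAT activity followed indirectly with Ellman's reagent: CoASH released from acetyl-CoA plus L-Ser gives TNB, read by absorbance at pH above 7 (ε 14 000 M–1 cm–1) in 96-well format. Compounds at 100 μM, kinetic reads at 27 s intervals, % inhibition taken at 180 s endpoint. Hits at ≥40% retested at 100 μM.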

[2] = Inhibition of Salmonella typhimurium Serine acetyltransferase expressed in Escherichia coli Tuner(TM) BL21(DE3) cells using acetylCo-A and L-serine as substrate measured every 27 secs for 5 mins by DNTB reagent-based UV-Visible spectrophotometric method; parameters: species or system Salmonella enterica subsp. enterica serovar Typhimurium
Escherichia coli [3] = assay: Antibacterial activity against Escherichia coli ATCC 25922 incubated in LB 20% minimal medium lacking cysteine for 16 to 24 hrs by CLSI-based broth microdilution assay; type: functional
Escherichia coli [4] = assay: Antibacterial activity against Escherichia coli ATCC 25922 incubated in MHB medium for 16 to 24 hrs by CLSI-based broth microdilution assay; type: functional
Staphylococcus aureus = assay: Antibacterial activity against methicillin-resistant Staphylococcus aureus ATCC 33591 after 12 hrs by resazurin dye based assay; type: functional; settings: ATCC 33591, 12 h
[5] = tested on: Salmonella enterica subsp. enterica serovar Typhimurium; assay: Inhibition of Salmonella typhimurium Serine acetyltransferase expressed in Escherichia coli Tuner(TM) BL21(DE3) cells at 50 to 200 uM using acetylCo-A and L-serine as substrate measured every 27 secs for 5 mins by DNTB reagent-based UV-Visible spectrophotometric method
[6] = Solubility of compound at 200 uM; type: physicochemical

Row | SMILES | pIC50 [2] | MIC (Escherichia coli [3]) [µg/mL] | MIC (Escherichia coli [4]) [µg/mL] | solubility [6] | inhibition [1] [%] | MIC (Staphylococcus aureus) [µg/mL] | inhibition [5]
1 | CC1(C)CCC[C@]2(C)C1CC[C@]1(O)[C@H](O)C3=C(CO)C(=O)OC3=C[C@H]12 (some centres not stated) |  |  |  |  |  | 25 (≈ 71.7 µM) | 
2 | CC1=C2[C@@H](OC1=O)C(=O)[C@@H]1[C@@](O)(CCC3C(C)(C)CCC[C@]31C)[C@H]2O (some centres not stated) |  |  |  |  |  | 12.5 (≈ 35.9 µM) | 
3 | C=CCSc1nc2c(c(=O)[nH]1)C(c1ccc(OCC(N)=O)cc1)CC(=O)N2 (configuration not stated) | 4.08 | > 128 | > 128 |  | 57 |  | 

Further lines, with some results ahead:

Row | pIC50 [2] | MIC (Escherichia coli [3]) [µg/mL] | MIC (Escherichia coli [4]) [µg/mL] | solubility [6] | SMILES | inhibition [1] [%] | MIC (Staphylococcus aureus) [µg/mL] | inhibition [5]
4 | 4.32 | > 128 | > 128 |  | Cc1snnc1C(=O)Nc1ncc([N+](=O)[O-])s1 | 72 |  | 
5 | 4.31 | 64 (≈ 249 µM) | > 128 |  | O=C(Nc1ncc([N+](=O)[O-])s1)c1csnn1 | 68 |  | 
6 | 4.28 | > 128 | > 128 |  | COc1ccc(-c2cc(C(=O)NCc3ccccc3)n[nH]2)cc1S(N)(=O)=O | 79 |  | 
7 |  | > 128 | > 128 | Insoluble | COc1cc(NC(=O)c2cc(-c3ccc(OC)c(S(N)(=O)=O)c3)[nH]n2)cc(OC)c1 | 52 |  | Active
8 | 4.87 | > 128 | > 128 |  | COc1cccc(NC(=O)c2cc(-c3ccc(OC)c(S(N)(=O)=O)c3)[nH]n2)c1 | 75 |  | 
